Data taken from ChEMBL document CHEMBL1136453, “New classes of antibacterial oxazolidinones with C-5, methylene O-linked heterocyclic side chains” (2003).
≈ marks a conversion by molar mass, not a printed value.

Tests used:
[1] = test system: Streptococcus pyogenes; experiment: In vitro minimum inhibitory concentration against Streptococcus pyogenes penicillin sensitive; format: functional
In short: (§1)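 Agar dilution per NCCLS protocol with doubling dilutions from 128 to 0.008 mg/L, incubated at 37 °C. Strains came from an in-house culture collection. MIC reported in mg/L.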

[2] = test system: Staphylococcus aureus; experiment: In vitro minimum inhibitory concentration against Staphylococcus aureus MRQR; format: functional
[3] = test system: Enterococcus faecalis; experiment: In vitro minimum inhibitory concentration against Enterococcus faecalis; format: functional; in short: as §1
[4] = test system: Staphylococcus aureus; experiment: In vitro minimum inhibitory concentration against Staphylococcus aureus Oxford; format: functional
[5] = test system: Staphylococcus aureus; experiment: In vitro minimum inhibitory concentration against coagulase negative Staphylococcus aureus methicillin resistant (CNSMR); format: functional
[6] = test system: Staphylococcus aureus; experiment: In vivo antibacterial activity against Staphylococcus aureus after intravenous administration (10 mg/kg) in mice using (MTT) mouse thigh test
[7] = In vivo antibacterial activity against Staphylococcus aureus after intravenous administration (5 mg/kg) in mice using (MTT) mouse thigh test
[8] = Staphylococcus aureus, read-out: MIC

| Compound | MIC [1] | MIC [2] | MIC [3] | MIC [4, 8] | MIC [5] | Activity [6] | Activity [7] | MIC [4] |
| --- | --- | --- | --- | --- | --- | --- | --- | --- |
| O=C1O[C@@H](COc2cccc[n+]2[O-])CN1c1ccc(C2=CCOCC2)c(F)c1 | > 128 µg/mL | > 128 µg/mL | > 128 µg/mL | > 128 µg/mL | – | – | – | – |
| N#CCCS(=O)(=O)C[C@H](O)C(=O)N1CC=C(c2c(F)cc(N3C[C@H](COc4ccon4)OC3=O)cc2F)CC1 | 0.5 µg/mL (≈ 0.883 µM) | 0.5 µg/mL (≈ 0.883 µM) | 1 µg/mL (≈ 1.77 µM) | 0.25 µg/mL (≈ 0.441 µM) | 0.5 µg/mL (≈ 0.883 µM) | – | – | – |
| O=C(C(CO)Cn1cncn1)N1CC=C(c2c(F)cc(N3C[C@H](COc4ccon4)OC3=O)cc2F)CC1 (stereo not given in full) | 1 µg/mL (≈ 1.89 µM) | 1 µg/mL (≈ 1.89 µM) | 2 µg/mL (≈ 3.77 µM) | 0.5 µg/mL (≈ 0.943 µM) | 1 µg/mL (≈ 1.89 µM) | 0.5 | 0.25 | – |
| O=C1O[C@@H](COc2ccon2)CN1c1ccc(C2=CCN(CCO)CC2)c(F)c1 | 2 µg/mL (≈ 4.96 µM) | 8 µg/mL (≈ 19.8 µM) | 8 µg/mL (≈ 19.8 µM) | 4 µg/mL (≈ 9.92 µM) | 4 µg/mL (≈ 9.92 µM) | – | – | – |
| CN1CC=C(c2c(F)cc(N3C[C@H](COc4ccon4)OC3=O)cc2F)CC1 | 1 µg/mL (≈ 2.56 µM) | 2 µg/mL (≈ 5.11 µM) | 4 µg/mL (≈ 10.2 µM) | 2 µg/mL (≈ 5.11 µM) | 2 µg/mL (≈ 5.11 µM) | – | – | – |
| O=C([C@@H](O)CO)N1CC=C(c2ccc(N3C[C@H](COc4cnsn4)OC3=O)cc2F)CC1 | 0.13 µg/mL (≈ 0.28 µM) | 0.13 µg/mL (≈ 0.28 µM) | 0.25 µg/mL (≈ 0.538 µM) | 0.06 µg/mL (≈ 0.129 µM) | 0.13 µg/mL (≈ 0.28 µM) | 1.11 | 0.42 | – |
| CC(=O)N1CC=C(c2ccc(N3C[C@H](COc4ccon4)OC3=O)cc2F)CC1 | 1 µg/mL (≈ 2.49 µM) | 0.5 µg/mL (≈ 1.25 µM) | 1 µg/mL (≈ 2.49 µM) | 0.5 µg/mL (≈ 1.25 µM) | 0.5 µg/mL (≈ 1.25 µM) | 0.81 | 0.17 | – |
| O=C1O[C@@H](COc2ccncc2)CN1c1ccc(C2=CCOCC2)c(F)c1 | 64 µg/mL (≈ 173 µM) | 32 µg/mL (≈ 86.4 µM) | 64 µg/mL (≈ 173 µM) | 16 µg/mL (≈ 43.2 µM) | 32 µg/mL (≈ 86.4 µM) | – | – | – |
| Cc1cccc(OC[C@H]2CN(c3ccc(C4=CCOCC4)c(F)c3)C(=O)O2)n1 | > 128 µg/mL | > 128 µg/mL | > 128 µg/mL | > 128 µg/mL | – | – | – | – |
| O=C1O[C@@H](COc2ccncn2)CN1c1ccc(C2=CCOCC2)c(F)c1 | 4 µg/mL (≈ 10.8 µM) | 2 µg/mL (≈ 5.39 µM) | 4 µg/mL (≈ 10.8 µM) | 1 µg/mL (≈ 2.69 µM) | 2 µg/mL (≈ 5.39 µM) | 0.34 | 0.23 | – |
| O=C1O[C@@H](COc2ccccc2)CN1c1ccc(C2=CCOCC2)c(F)c1 | > 128 µg/mL | > 128 µg/mL | > 128 µg/mL | > 128 µg/mL | – | – | – | – |
| O=C(C(CO)CO)N1CC=C(c2c(F)cc(N3C[C@H](COc4ccon4)OC3=O)cc2F)CC1 | 0.5 µg/mL (≈ 1.04 µM) | 0.5 µg/mL (≈ 1.04 µM) | 1 µg/mL (≈ 2.09 µM) | 0.5 µg/mL (≈ 1.04 µM) | 0.5 µg/mL (≈ 1.04 µM) | 0.41 | 0.37 | – |
| Cc1cccnc1OC[C@H]1CN(c2ccc(C3=CCOCC3)c(F)c2)C(=O)O1 | 8 µg/mL (≈ 20.8 µM) | 16 µg/mL (≈ 41.6 µM) | 32 µg/mL (≈ 83.2 µM) | 8 µg/mL (≈ 20.8 µM) | 16 µg/mL (≈ 41.6 µM) | – | – | – |
| N#Cc1ccc(OC[C@H]2CN(c3ccc(C4=CCOCC4)c(F)c3)C(=O)O2)nc1 | > 128 µg/mL | > 128 µg/mL | > 128 µg/mL | > 128 µg/mL | – | – | – | – |
| O=C1O[C@@H](COc2cccnn2)CN1c1ccc(C2=CCOCC2)c(F)c1 | 2 µg/mL (≈ 5.39 µM) | 2 µg/mL (≈ 5.39 µM) | 4 µg/mL (≈ 10.8 µM) | 2 µg/mL (≈ 5.39 µM) | 2 µg/mL (≈ 5.39 µM) | – | – | – |
| Cc1ccnc(OC[C@H]2CN(c3ccc(C4=CCOCC4)c(F)c3)C(=O)O2)c1 | 4 µg/mL (≈ 10.4 µM) | 2 µg/mL (≈ 5.2 µM) | 4 µg/mL (≈ 10.4 µM) | 2 µg/mL (≈ 5.2 µM) | 2 µg/mL (≈ 5.2 µM) | – | – | – |

| Compound | MIC [1] | MIC [2] | MIC [3] | MIC [4, 8] | MIC [5] | Activity [6] | Activity [7] | MIC [4] |
| --- | --- | --- | --- | --- | --- | --- | --- | --- |
| O=C1O[C@@H](COc2ncccn2)CN1c1ccc(C2=CCOCC2)c(F)c1 | 32 µg/mL (≈ 86.2 µM) | 16 µg/mL (≈ 43.1 µM) | 64 µg/mL (≈ 172 µM) | 16 µg/mL (≈ 43.1 µM) | 16 µg/mL (≈ 43.1 µM) | – | – | – |
| Cc1cc(OC[C@H]2CN(c3ccc(C4=CCOCC4)c(F)c3)C(=O)O2)no1 | 4 µg/mL (≈ 10.7 µM) | 2 µg/mL (≈ 5.34 µM) | 4 µg/mL (≈ 10.7 µM) | 1 µg/mL (≈ 2.67 µM) | 2 µg/mL (≈ 5.34 µM) | -0.45 | – | – |
| CS(=O)(=O)c1ccc(N2C[C@H](COc3nccs3)OC2=O)cc1F | 16 µg/mL (≈ 43 µM) | 16 µg/mL (≈ 43 µM) | 32 µg/mL (≈ 85.9 µM) | 16 µg/mL (≈ 43 µM) | 32 µg/mL (≈ 85.9 µM) | – | – | – |
| O=C1O[C@@H](COc2cnccn2)CN1c1ccc(C2=CCOCC2)c(F)c1 | 1 µg/mL (≈ 2.69 µM) | 1 µg/mL (≈ 2.69 µM) | 2 µg/mL (≈ 5.39 µM) | 1 µg/mL (≈ 2.69 µM) | 1 µg/mL (≈ 2.69 µM) | 0.35 | 0.22 | – |
| O=C1O[C@@H](COc2cccnc2)CN1c1ccc(C2=CCOCC2)c(F)c1 | 8 µg/mL (≈ 21.6 µM) | 4 µg/mL (≈ 10.8 µM) | 8 µg/mL (≈ 21.6 µM) | 4 µg/mL (≈ 10.8 µM) | 4 µg/mL (≈ 10.8 µM) | – | – | – |
| O=C1O[C@@H](COc2cnsn2)CN1c1ccc(C2=CCOCC2)c(F)c1 | 0.25 µg/mL (≈ 0.662 µM) | 0.25 µg/mL (≈ 0.662 µM) | 0.5 µg/mL (≈ 1.32 µM) | 0.25 µg/mL (≈ 0.662 µM) | 0.25 µg/mL (≈ 0.662 µM) | 0.45 | 0.11 | – |
| O=C([C@@H](O)CS(=O)(=O)CCO)N1CC=C(c2c(F)cc(N3C[C@H](COc4ccon4)OC3=O)cc2F)CC1 | 0.25 µg/mL (≈ 0.448 µM) | 0.5 µg/mL (≈ 0.897 µM) | 0.5 µg/mL (≈ 0.897 µM) | 0.25 µg/mL (≈ 0.448 µM) | 0.25 µg/mL (≈ 0.448 µM) | 0.32 | 0.1 | – |
| O=C1O[C@@H](COc2ccon2)CN1c1cc(F)c(C2=CCN(Cc3nccs3)CC2)c(F)c1 | 1 µg/mL (≈ 2.11 µM) | 1 µg/mL (≈ 2.11 µM) | 2 µg/mL (≈ 4.22 µM) | 0.5 µg/mL (≈ 1.05 µM) | 1 µg/mL (≈ 2.11 µM) | 0.28 | 0.07 | – |
| Cc1nnc(OC[C@H]2CN(c3ccc(C4=CCOCC4)c(F)c3)C(=O)O2)o1 | 8 µg/mL (≈ 21.3 µM) | 4 µg/mL (≈ 10.7 µM) | 8 µg/mL (≈ 21.3 µM) | 4 µg/mL (≈ 10.7 µM) | 8 µg/mL (≈ 21.3 µM) | – | – | – |
| COC(=O)c1cc(OC[C@H]2CN(c3ccc(C4=CCOCC4)c(F)c3)C(=O)O2)no1 | 16 µg/mL (≈ 38.2 µM) | 16 µg/mL (≈ 38.2 µM) | 128 µg/mL (≈ 306 µM) | 8 µg/mL (≈ 19.1 µM) | 32 µg/mL (≈ 76.5 µM) | – | – | – |
| O=C([C@H](O)CO)N1CC=C(c2c(F)cc(N3C[C@H](COc4ccon4)OC3=O)cc2F)CC1 | 0.25 µg/mL (≈ 0.537 µM) | 0.25 µg/mL (≈ 0.537 µM) | 0.5 µg/mL (≈ 1.07 µM) | 0.25 µg/mL (≈ 0.537 µM) | 0.5 µg/mL (≈ 1.07 µM) | 0.55 | – | – |
| O=C(CO)N1CC=C(c2ccc(N3C[C@H](COc4cnsn4)OC3=O)cc2F)CC1 | 0.25 µg/mL (≈ 0.575 µM) | 0.25 µg/mL (≈ 0.575 µM) | 0.25 µg/mL (≈ 0.575 µM) | 0.13 µg/mL (≈ 0.299 µM) | 0.25 µg/mL (≈ 0.575 µM) | 1.21 | 0.78 | – |
| O=C1O[C@@H](Cn2ccccc2=O)CN1c1ccc(C2=CCOCC2)c(F)c1 | 32 µg/mL (≈ 86.4 µM) | 32 µg/mL (≈ 86.4 µM) | 64 µg/mL (≈ 173 µM) | – | 32 µg/mL (≈ 86.4 µM) | – | – | 32 µg/mL (≈ 86.4 µM) |
| O=C(C(CO)Cn1ccnc1)N1CC=C(c2c(F)cc(N3C[C@H](COc4ccon4)OC3=O)cc2F)CC1 (stereo not given in full) | 1 µg/mL (≈ 1.89 µM) | 2 µg/mL (≈ 3.78 µM) | 2 µg/mL (≈ 3.78 µM) | 1 µg/mL (≈ 1.89 µM) | 2 µg/mL (≈ 3.78 µM) | – | – | – |
| Cc1cc(OC[C@H]2CN(c3cc(F)c(C4=CCN(C(=O)[C@@H](O)CO)CC4)c(F)c3)C(=O)O2)on1 | 2 µg/mL (≈ 4.17 µM) | 2 µg/mL (≈ 4.17 µM) | 2 µg/mL (≈ 4.17 µM) | 1 µg/mL (≈ 2.09 µM) | 1 µg/mL (≈ 2.09 µM) | – | – | – |
| O=C(CO)N1CC=C(c2c(F)cc(N3C[C@H](COc4cnsn4)OC3=O)cc2F)CC1 | 0.25 µg/mL (≈ 0.553 µM) | 0.25 µg/mL (≈ 0.553 µM) | 0.5 µg/mL (≈ 1.11 µM) | 0.13 µg/mL (≈ 0.287 µM) | 0.25 µg/mL (≈ 0.553 µM) | 1.72 | 1.05 | – |
